Experiments:
[1] = Oral bioavailability in orchidectomized Sprague-Dawley rat at 30 mg/kg after 1 day; assay type: ADME, organism-based; conditions: male, in vivo
Summary of the method: (§1)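 Orchidectomized SD rats, single oral dose of 30 mg/kg in PEG 400; iv arm 1 mg/kg in 20% DMSO/PEG 200 for bioavailability; one-day PK study.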

CYP2D6 = CYP2D6 (Homo sapiens, UniProt P10635); experiment: Inhibition of CYP2D6 at 3 uM; assay type: ADME
Rattus norvegicus [2] = experiment: Change in serum leutinizing hormone level in orchidectomized rat at 30 mg/kg, po after 6 hrs relative to control; assay type: functional
Summary of the method: (§2)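 Orchidectomized rats (stable elevated LH after testosterone feedback removal), oral gavage 30 mg/kg in PEG 400 vs vehicle cohort, n = 6 per group; serum LH sampled over 24 h, relative LH with t = 0 set to 100; change = treated minus vehicle average.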

[3] = Solubility at pH 7.4; assay type: physicochemical; conditions: buffer
Rattus norvegicus [4] = experiment: Change in serum leutinizing hormone level in orchidectomized rat at 30 mg/kg, po after 24 hrs relative to control; assay type: functional; summary of the method: as §2
[5] = Metabolic stability in rat liver microsomes assessed as half life; assay type: ADME, Microsome
[6] = Half life in orchidectomized Sprague-Dawley rat at 1 mg/kg, iv after 1 day; assay type: ADME, organism-based; parameters: dose 1 mg/kg, route intravenous; conditions: male, in vivo
Summary of the method: (§3)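 Orchidectomized SD rats, single iv dose of 1 mg/kg in 20% DMSO/PEG 200; one-day PK study.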

[7] = Half life in orchidectomized Sprague-Dawley rat at 30 mg/kg, po after 1 day; assay type: ADME, organism-based; parameters: dose 30 mg/kg, route oral; conditions: male, in vivo; summary of the method: as §1
Rattus norvegicus [8] = experiment: Change in serum leutinizing hormone level in orchidectomized rat at 30 mg/kg, po after 4 hrs relative to control; assay type: functional; summary of the method: as §2
Rattus norvegicus [9] = experiment: Change in serum leutinizing hormone level in orchidectomized rat at 30 mg/kg, po after 1 hr relative to control; assay type: functional; summary of the method: as §2
CYP3A4 = CYP3A4 (Homo sapiens, UniProt P08684); experiment: Inhibition of CYP3A4 at 3 uM; assay type: ADME
[10] = Reduction in leutinizing hormone release in (D-Trp6)-GnRH-stimulated rat primary pituitary cells by RIA; assay type: functional, cell-based; conditions: Pituitary gland cell
Summary of the method: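 Primary rat pituitary cells stimulated with (D-Trp6)-GnRH; compound-driven reduction of LH release read as IC50.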

[11] = target: T1, Gonadotropin-releasing hormone receptor (Homo sapiens, UniProt P30968); experiment: Antagonist activity at human recombinant GnRH receptor expressed in HEK293 cells assessed as reduction in (D-Trp6)-GnRH-stimulated IP production by whole cell assay; assay type: functional, cell-based
T1 sequence (P30968 whole entry): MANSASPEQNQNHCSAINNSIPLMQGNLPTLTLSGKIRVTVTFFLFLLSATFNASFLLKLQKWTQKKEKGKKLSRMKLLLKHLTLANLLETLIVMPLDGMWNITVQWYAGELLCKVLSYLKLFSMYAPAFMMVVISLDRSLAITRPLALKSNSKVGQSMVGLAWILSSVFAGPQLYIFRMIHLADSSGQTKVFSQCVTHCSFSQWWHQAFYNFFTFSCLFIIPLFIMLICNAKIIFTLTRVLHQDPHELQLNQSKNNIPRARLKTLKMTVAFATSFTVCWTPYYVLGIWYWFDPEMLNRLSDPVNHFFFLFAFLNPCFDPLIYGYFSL
Summary of the method: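 Whole-cell assay, cells stimulated with (D-Trp6)-GnRH; compound-driven reduction of inositol phosphate read as IC50.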

Rattus norvegicus [12] = experiment: Change in serum leutinizing hormone level in orchidectomized rat at 30 mg/kg, po after 2 hrs relative to control; assay type: functional; summary of the method: as §2
[13] = target: T2, Gonadotropin-releasing hormone receptor (Rattus norvegicus, UniProt P30969); experiment: Displacement of [125I]-(D-Trp6)-GnRH from rat GnRH receptor
T2 sequence (P30969 whole entry): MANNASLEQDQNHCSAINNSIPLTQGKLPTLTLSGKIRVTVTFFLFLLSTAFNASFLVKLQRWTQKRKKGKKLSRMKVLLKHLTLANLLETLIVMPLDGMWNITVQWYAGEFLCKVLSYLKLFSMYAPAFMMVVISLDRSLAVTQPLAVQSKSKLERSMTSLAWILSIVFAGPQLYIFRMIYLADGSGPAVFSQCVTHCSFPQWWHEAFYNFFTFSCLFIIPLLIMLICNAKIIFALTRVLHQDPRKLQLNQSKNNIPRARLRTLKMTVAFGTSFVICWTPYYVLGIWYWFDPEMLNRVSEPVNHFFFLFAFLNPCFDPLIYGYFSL
Summary of the method: (§4)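 Competition binding at overexpressed human or rat GnRH receptors against 125I-(D-Trp6)-GnRH; IC50 averaged from two independent experiments run in triplicate.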

[14] = target: T1, Gonadotropin-releasing hormone receptor; experiment: Displacement of [125I]-(D-Trp6)-GnRH from human GnRH receptor; summary of the method: as §4
[15] = AUC (0 to alpha) in orchidectomized Sprague-Dawley rat at 30 mg/kg, po after 1 day; assay type: ADME, organism-based; parameters: dose 30 mg/kg, route oral; conditions: male, plasma; summary of the method: as §1
[16] = Clearance in orchidectomized Sprague-Dawley rat at 1 mg/kg, iv after 1 day; assay type: ADME, organism-based; parameters: dose 1 mg/kg, route intravenous; conditions: male, in vivo; summary of the method: as §3
CYP2C9 = CYP2C9 (Homo sapiens, UniProt P11712); experiment: Inhibition of CYP2C9 at 3 uM; assay type: ADME
Rattus norvegicus [17] = experiment: Change in serum leutinizing hormone level in orchidectomized rat at 30 mg/kg, po after 0.5 hrs relative to control; assay type: functional; summary of the method: as §2
[18] = Volume of distribution at steady state in orchidectomized Sprague-Dawley rat at 1 mg/kg, iv after 1 day; assay type: ADME, organism-based; parameters: dose 1 mg/kg, route intravenous; conditions: male, in vivo, read-out: Vdss; summary of the method: as §3

CYP3A4, sequence (P08684 whole entry): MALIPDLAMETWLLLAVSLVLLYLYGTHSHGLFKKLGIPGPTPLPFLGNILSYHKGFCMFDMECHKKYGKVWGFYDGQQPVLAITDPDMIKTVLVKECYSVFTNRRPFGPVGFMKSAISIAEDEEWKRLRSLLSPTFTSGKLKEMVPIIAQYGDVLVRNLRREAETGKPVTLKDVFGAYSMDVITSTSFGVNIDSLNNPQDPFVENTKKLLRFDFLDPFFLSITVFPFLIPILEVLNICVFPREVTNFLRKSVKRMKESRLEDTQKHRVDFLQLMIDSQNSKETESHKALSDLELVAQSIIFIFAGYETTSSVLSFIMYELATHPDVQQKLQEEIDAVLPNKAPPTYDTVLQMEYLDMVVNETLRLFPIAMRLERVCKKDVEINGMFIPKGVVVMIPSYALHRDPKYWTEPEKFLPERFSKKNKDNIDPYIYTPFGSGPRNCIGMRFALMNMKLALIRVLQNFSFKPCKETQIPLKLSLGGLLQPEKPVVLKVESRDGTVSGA
CYP2C9, sequence (P11712 whole entry): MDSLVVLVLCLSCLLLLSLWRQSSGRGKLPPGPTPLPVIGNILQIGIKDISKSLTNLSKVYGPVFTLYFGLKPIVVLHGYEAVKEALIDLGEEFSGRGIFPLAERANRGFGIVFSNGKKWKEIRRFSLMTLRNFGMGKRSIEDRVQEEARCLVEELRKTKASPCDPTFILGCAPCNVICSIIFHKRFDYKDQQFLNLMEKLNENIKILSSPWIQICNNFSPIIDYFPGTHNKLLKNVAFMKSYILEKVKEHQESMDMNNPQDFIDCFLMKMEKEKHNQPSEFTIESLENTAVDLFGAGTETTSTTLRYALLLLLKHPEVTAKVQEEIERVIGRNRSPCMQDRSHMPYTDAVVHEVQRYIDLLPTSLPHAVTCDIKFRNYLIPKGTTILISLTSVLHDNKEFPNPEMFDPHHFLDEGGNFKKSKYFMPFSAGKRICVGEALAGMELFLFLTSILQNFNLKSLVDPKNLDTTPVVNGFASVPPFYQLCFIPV
CYP2D6, sequence (P10635 whole entry): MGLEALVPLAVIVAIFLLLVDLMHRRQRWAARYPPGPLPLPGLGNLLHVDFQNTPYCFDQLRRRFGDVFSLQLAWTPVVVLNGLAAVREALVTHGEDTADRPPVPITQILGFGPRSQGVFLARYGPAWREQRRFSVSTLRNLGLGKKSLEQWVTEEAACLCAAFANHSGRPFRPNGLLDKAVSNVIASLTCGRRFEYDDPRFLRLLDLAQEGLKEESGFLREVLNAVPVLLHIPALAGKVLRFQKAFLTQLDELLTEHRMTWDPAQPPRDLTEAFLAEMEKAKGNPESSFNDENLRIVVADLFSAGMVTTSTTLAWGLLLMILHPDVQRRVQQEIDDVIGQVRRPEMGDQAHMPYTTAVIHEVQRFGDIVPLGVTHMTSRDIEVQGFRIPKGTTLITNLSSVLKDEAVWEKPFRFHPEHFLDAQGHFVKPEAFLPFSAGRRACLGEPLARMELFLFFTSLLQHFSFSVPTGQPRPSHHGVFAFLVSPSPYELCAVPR

`CCn1cnc(CN2CCN(c3cccc4[nH]c(-c5ccc(C(C)(C)C)cc5)nc34)CC2)c1C` gave a bioavailability [1] of 93%, an inhibition at 3 µM (CYP2D6) of 14% and an Activity (Rattus norvegicus [2]) of -32.3. For the same compound, the solubility [3] was over 100 µg/mL, the Activity (Rattus norvegicus [4]) was -3.5 and the half-life [5] was 21 min. It also gave a half-life [6] of 18 min, a half-life [7] of 222 min and an Activity (Rattus norvegicus [8]) of 14.5. The Activity (Rattus norvegicus [9]) was -18, the inhibition at 3 µM (CYP3A4) was 73% and the IC50 [10] was 200 nM. The IC50 [11] was 14 nM, the Activity (Rattus norvegicus [12]) was -52.8 and the IC50 [13] was 24 nM. The IC50 [14] was 7 nM, the AUC at 24 h [15] was 3440 ng·h/mL and the clearance [16] was 134 mL/min/kg. It also gave an inhibition at 3 µM (CYP2C9) of 27%, an Activity (Rattus norvegicus [17]) of -0.2 and a Vd [18] of 2.7 L/kg.

Reference: ChEMBL document CHEMBL1153337, “Small molecule antagonists of the gonadotropin-releasing hormone (GnRH) receptor: structure-activity relationships of small heterocyclic groups appended to the 2-phenyl-4-piperazinyl-benzimidazole template” (Bioorg Med Chem Lett, 2009)
